# Results from ChEMBL document CHEMBL1134460, “Terminally alkylated polyamine analogues as chemotherapeutic agents” (J Med Chem, 2001).
# What was measured:
# [1] = target: Diamine acetyltransferase 1 (Homo sapiens, UniProt P21673); test: Effect of 10 uM on spermine/spermidine-N-acetyltransferase (SSAT) induction in non-SCLC cells; assay type: cell-based
# Method in brief: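 NCI H157 non-small-cell lung tumor cells were exposed to 10 μM analogue. SSAT activity was assayed and expressed as pmol product/mg protein/min, then as fold increase over untreated control cells.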
# NCI-H157 [2] = test: Spermidine level in NCI H157 non-SCLC tumor cells following 24-h treatment with 10 uM of compound( Values in parentheses are control values); assay type: functional, Homo sapiens
# Method in brief: (§1)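 NCI H157 non-SCLC cells were exposed to 10 μM analogue alongside untreated controls. Cellular polyamines and analogue were quantified. SSAT activity was assayed in the cells and reported as pmol product/mg protein/min.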
# NCI-H157 [3] = test: Spermine/Spermidine-N1-acetyltransferase activity in NCI H157 non-SCLC tumor cells following 24-h treatment with 10 uM of compound.( Values in parentheses are control values); assay type: functional, Homo sapiens; method in brief: as §1
# [4] = Half-life period as determined by N-deethylation and stepwise removal of aminopropyl equivalents; assay type: ADME
# NCI-H157 [5] = test: Spermine level in NCI H157 non-SCLC tumor cells following 24-h treatment with 10 uM of compound( Values in parentheses are control values); assay type: functional, Homo sapiens; method in brief: as §1
# NCI-H157 [6] = test: Effect of exposure of H157 non-SCLC (<10 uM) for 96-h, and accumulation of compound was determined; assay type: functional, Homo sapiens
# [7] = target: T1, Ornithine decarboxylase (Homo sapiens) (UniProt P11926); test: Inhibition of ornithine decarboxylase (ODC); parameters: concentration or dose not given beside the values; details: concentration not given here
# T1 sequence (whole entry): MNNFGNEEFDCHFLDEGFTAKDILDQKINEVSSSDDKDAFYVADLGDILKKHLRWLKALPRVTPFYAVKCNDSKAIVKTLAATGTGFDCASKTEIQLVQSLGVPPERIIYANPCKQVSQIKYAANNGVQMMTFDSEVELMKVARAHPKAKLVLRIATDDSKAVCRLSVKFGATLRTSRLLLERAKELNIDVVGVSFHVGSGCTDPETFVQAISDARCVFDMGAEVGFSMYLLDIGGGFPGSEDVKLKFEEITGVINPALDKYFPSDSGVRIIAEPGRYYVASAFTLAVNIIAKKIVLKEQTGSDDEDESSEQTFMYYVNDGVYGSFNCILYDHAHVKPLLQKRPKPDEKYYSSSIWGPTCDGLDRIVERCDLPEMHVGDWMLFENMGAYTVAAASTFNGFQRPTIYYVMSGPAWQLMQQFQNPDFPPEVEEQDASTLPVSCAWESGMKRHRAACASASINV
# NCI-H157 [8] = test: CHENSpm level in NCI H157 non-SCLC tumor cells following 24-h treatment with 10 uM of compound( Values in parentheses are control values); assay type: functional, Homo sapiens; method in brief: as §1
# NCI-H157 [9] = test: Effect of exposure of H157 non-SCLC to compound (<10 uM) for 96-h, on natural polyamines and accumulation of the compound; Decrease; assay type: functional, cell-based; details: Homo sapiens
# Method in brief: (§2)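 H157 non-SCLC cells were treated with 10 μM analogue. Cellular putrescine, spermidine and spermine, plus the intracellular analogue, were quantified and compared with untreated control cells.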
# NCI-H157 [10] = test: Putrescine level in NCI H157 non-SCLC tumor cells following 24-h treatment with 10 uM of compound( Values in parentheses are control values); assay type: functional, Homo sapiens; method in brief: as §1
# [11] = target: S-adenosylmethionine decarboxylase (Homo sapiens) (UniProt P17707); test: Inhibition of Inhibition of human form of S-adenosyl-methionine decarboxylase enzyme (AdoMet-DC); parameters: concentration or dose not given beside the values; details: concentration not given here
# NCI-H157 [12] = test: BENSpm level in NCI H157 non-SCLC tumor cells following 24-h treatment with 10 uM of compound( Values in parentheses are control values); assay type: functional, Homo sapiens; method in brief: as §1
# Trypanosoma brucei [13] = test: In vitro growth Inhibitory activity against K243 As-10-3 Strain of Trypanosoma brucei; assay type: functional, organism-based
# Method in brief: (§3)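 In vitro growth inhibition was run against T. b. brucei LAB EATRO 110 and T. b. rhodesiense KETRI 243, KETRI 243 As-10-3 and KETRI 269. […] ">100" means no appreciable inhibition up to the highest concentration tested.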
# Trypanosoma brucei [14] = test: In vitro growth Inhibitory activity against K243 Strain of Trypanosoma brucei.; assay type: functional, organism-based; method in brief: as §3
# Trypanosoma brucei [15] = test: In vitro growth Inhibitory activity against LAB 110 Strain of Trypanosoma brucei; assay type: functional, organism-based; method in brief: as §3
# Trypanosoma brucei [16] = test: In vitro growth Inhibitory activity against K269 Strain of Trypanosoma brucei.; assay type: functional, organism-based; method in brief: as §3
# NCH82 [17] = test: Cytokinetic effects on H82 small-cell lung tumor line (SCLC) after 96-h treatment; assay type: functional, Homo sapiens
# NCI-H157 [18] = test: (§4) Effect of exposure of H157 non-SCLC to compound (<10 uM) for 96-h, on natural polyamines and accumulation of the compound; No significant change; assay type: functional, cell-based; details: Homo sapiens; method in brief: as §2
# Trypanosoma brucei [19] = test: in vivo growth inhibition of Trypanosoma brucei was determined; assay type: functional, organism-based
# NCI-H157 [20] = test: as §4; assay type: functional, cell-based; details: Homo sapiens; remark: listed apart in the source
# [21] = Half-life period in liver tissues; assay type: ADME, tissue-based
# [22] = target: T2, S-adenosylmethionine decarboxylase proenzyme (Rattus norvegicus, UniProt P17708); test: Inhibition of rat liver form of S-adenosyl-methionine decarboxylase enzyme
# T2 sequence (P17708 whole entry): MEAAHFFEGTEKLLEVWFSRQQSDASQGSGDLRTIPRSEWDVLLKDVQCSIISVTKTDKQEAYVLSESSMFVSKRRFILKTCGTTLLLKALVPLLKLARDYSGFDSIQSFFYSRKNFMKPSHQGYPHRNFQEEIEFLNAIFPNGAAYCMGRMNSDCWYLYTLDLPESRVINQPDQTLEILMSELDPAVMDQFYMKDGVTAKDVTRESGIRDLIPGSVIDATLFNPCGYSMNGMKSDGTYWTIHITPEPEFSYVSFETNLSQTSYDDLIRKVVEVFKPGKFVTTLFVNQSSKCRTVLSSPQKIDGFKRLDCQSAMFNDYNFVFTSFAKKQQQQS
# NCH82 [23] = test: In vitro activity against H82 small-cell lung tumor line (SCLC) cultures.; assay type: functional, cell-based; details: Homo sapiens
# NCI-H157 [24] = test: Antitumor activity was determined against H157 cell line; assay type: functional, cell-based; details: Homo sapiens
# NCI-H157 [25] = test: In vitro activity against H157 non-small-cell lung tumor line (non-SCLC) cultures.; assay type: functional, cell-based; details: Homo sapiens
# Cricetinae gen. sp. = test: […] activity was determined against Leishmania donovani in hamsters; assay type: functional, Cricetulus griseus
# Mus musculus = organism: Mus musculus; test: […] activity was determined against Leishmania donovani in mice (Mus musculus); assay type: functional
# Chain of Diamine acetyltransferase 1 (P21673 whole entry): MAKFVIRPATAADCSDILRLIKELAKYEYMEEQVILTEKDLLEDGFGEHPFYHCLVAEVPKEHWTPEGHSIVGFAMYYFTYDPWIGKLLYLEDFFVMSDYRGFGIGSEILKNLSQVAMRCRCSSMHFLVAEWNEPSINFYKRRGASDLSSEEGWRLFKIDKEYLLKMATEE
compound,measurement,setting,value
CCNCCCNCCCNCCCNCC [BIS(ETHYL)NORSPERMINE],Induction,[1],> 500
same,Polyamine level,NCI-H157 [2],0
same,Activity,NCI-H157 [3],148141 (pM of product) min-1 (mg of protein)-1
same,half-life,[4],1.22 h
same,Polyamine level,NCI-H157 [5],0.51
same,Amount,NCI-H157 [6],>20 nM (mg of protein)-1
same,inhibition,[7],> 50%
same,Polyamine level,NCI-H157 [8],0
same,Effect on polyamine pools,NCI-H157 [9],Decrease
same,Polyamine level,NCI-H157 [10],0
same,inhibition,[11],> 50%
same,Polyamine level,NCI-H157 [12],36.07
COc1cccc(CNCCCNCCCCCCCNCCCNCc2cccc(OC)c2)c1,IC50,Trypanosoma brucei [13],5.5 µM
same,IC50,Trypanosoma brucei [14],18.5 µM
same,IC50,Trypanosoma brucei [15],22 µM
same,IC50,Trypanosoma brucei [16],16.5 µM
CCNCCCNCCCNCCCNCC1CCC1,Induction,[1],> 500
same,Amount,NCI-H157 [6],>20 nM (mg of protein)-1
same,inhibition,[7],> 50%
same,Effect on polyamine pools,NCI-H157 [9],Decrease
CCNCCCNCCCN1CCCCCC1,Induction,[1],< 50
same,Effect,NCH82 [17],0
same,Effect on polyamine pools,NCI-H157 [18],No significant change
C[S+](C[C@@H]1O[C@H](n2cnc3c(N)ncnc32)[C@@H](O)[C@H]1O)C1C=CC(ON)C1 (some centres undefined),IC50,Trypanosoma brucei [19],0.9 µM
N[C@@H]1C=C[C@H](NCCCNCC2CC2)C1,IC50,Trypanosoma brucei [14],> 100 µM
same,IC50,Trypanosoma brucei [15],> 100 µM
CCNCCCN[C@H]1C=C[C@@H](N)CCC1,IC50,Trypanosoma brucei [14],> 100 µM
same,IC50,Trypanosoma brucei [15],> 100 µM
C(CCCNCCCNCC1CCCCCC1)CCCNCCCNCC1CCCCCC1,Induction,[1],0
same,NC,NCI-H157 [20],No significant change
CCNCCCN[C@@H]1CCC[C@H](N)CC1,IC50,Trypanosoma brucei [14],> 100 µM
same,IC50,Trypanosoma brucei [15],> 100 µM
CCNCCCCNCCCCNCCCCNCC [DIETHYLHOMOSPERMINE],half-life,[21],370 h
NC/C=C\NC[C@@H]1O[C@H](n2cnc3c(N)ncnc32)[C@@H](O)[C@H]1O,Ki,[22],0.56 µM
c1ccc(CNCCCNCCCCCCCNCCCNCc2ccccc2)cc1,IC50,NCH82 [23],1.7 µM
same,IC50,NCI-H157 [24],0.5 µM
same,IC50,NCI-H157 [25],0.5 µM
same,ED50,Cricetinae gen. sp.,1 mg/kg
same,ED50,Mus musculus,2.5 mg/kg
CCNCCCNCCCNCCCNCC1CCC(Br)CC1 (centres undefined),Induction,[1],< 50
same,Amount,NCI-H157 [6],>20 nM (mg of protein)-1
same,inhibition,[7],< 50%
same,Effect on polyamine pools,NCI-H157 [9],Decrease
same,inhibition,[11],< 50%
